According to ChEMBL document CHEMBL1123816, “Synthesis and antidepressant properties of novel 2-substituted 4,5-dihydro-1H-imidazole derivatives” (J Med Chem, 1987):

What was measured:
[1] = selectivity ratio (Alpha-1[Methoxiamine]/Alpha2[clonidine]
In short: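 Ratio derived from Schild pA2 values in rat vas deferens: α1 antagonism against methoxamine contractions (24 °C Krebs, three antagonist concentrations) versus α2 antagonism against clonidine inhibition of field-stimulated twitch (33–34 °C, 80 V, 1 ms, 0.15 Hz).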

[2] = biological target: T1, Adrenergic receptor alpha-2 (Rattus norvegicus, UniProt P22086+P19328+P22909); assay: (§1) In vitro antagonistic activity against alpha-2 adrenergic receptor in isolated electrically stimulated rat vas deferens (clonidine-induced decrease in twitch height); assay type: functional, tissue-based
T1 sequence (P22086 whole entry): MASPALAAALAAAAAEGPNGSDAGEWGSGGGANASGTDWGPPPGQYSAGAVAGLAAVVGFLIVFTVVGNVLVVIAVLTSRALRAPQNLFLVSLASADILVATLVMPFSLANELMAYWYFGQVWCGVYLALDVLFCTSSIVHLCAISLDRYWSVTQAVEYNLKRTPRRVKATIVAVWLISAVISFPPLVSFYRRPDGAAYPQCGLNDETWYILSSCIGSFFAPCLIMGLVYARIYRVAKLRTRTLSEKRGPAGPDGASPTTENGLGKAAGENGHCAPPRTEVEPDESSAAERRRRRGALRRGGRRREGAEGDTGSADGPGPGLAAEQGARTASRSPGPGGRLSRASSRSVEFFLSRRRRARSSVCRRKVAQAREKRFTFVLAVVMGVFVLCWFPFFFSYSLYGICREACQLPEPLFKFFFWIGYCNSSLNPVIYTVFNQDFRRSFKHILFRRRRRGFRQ
T1 sequence (P19328 whole entry): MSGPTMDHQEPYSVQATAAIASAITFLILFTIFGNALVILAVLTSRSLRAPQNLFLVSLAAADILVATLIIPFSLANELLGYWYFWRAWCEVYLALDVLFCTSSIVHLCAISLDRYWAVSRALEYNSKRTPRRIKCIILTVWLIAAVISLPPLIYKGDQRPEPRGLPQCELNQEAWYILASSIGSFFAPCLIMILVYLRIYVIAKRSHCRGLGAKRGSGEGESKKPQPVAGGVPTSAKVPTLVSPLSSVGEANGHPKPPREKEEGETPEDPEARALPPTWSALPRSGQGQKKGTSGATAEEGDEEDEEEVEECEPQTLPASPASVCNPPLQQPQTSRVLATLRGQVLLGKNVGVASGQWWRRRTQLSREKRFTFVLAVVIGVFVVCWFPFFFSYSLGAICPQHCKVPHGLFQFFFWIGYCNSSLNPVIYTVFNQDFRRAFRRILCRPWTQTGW
T1 sequence (P22909 whole entry): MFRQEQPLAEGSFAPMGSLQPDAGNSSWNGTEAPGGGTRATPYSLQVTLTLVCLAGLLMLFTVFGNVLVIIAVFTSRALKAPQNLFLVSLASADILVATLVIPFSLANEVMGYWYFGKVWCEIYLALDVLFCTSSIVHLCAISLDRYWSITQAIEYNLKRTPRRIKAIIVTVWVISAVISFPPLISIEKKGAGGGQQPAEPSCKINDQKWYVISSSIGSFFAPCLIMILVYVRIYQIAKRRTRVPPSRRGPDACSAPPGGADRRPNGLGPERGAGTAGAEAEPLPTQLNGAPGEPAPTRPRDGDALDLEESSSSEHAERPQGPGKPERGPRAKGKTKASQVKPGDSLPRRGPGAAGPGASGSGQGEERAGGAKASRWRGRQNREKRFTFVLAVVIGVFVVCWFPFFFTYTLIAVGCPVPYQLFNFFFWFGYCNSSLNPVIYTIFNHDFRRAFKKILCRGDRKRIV

[3] = biological target: T2, Adrenergic receptor alpha-1 (Rattus norvegicus, UniProt P15823+P23944+P43140); assay: In vitro antagonistic activity against alpha-1 adrenergic receptor in isolated unstimulated rat vas deferens (methoxamine-induced contractions)
T2 sequence (P15823 whole entry): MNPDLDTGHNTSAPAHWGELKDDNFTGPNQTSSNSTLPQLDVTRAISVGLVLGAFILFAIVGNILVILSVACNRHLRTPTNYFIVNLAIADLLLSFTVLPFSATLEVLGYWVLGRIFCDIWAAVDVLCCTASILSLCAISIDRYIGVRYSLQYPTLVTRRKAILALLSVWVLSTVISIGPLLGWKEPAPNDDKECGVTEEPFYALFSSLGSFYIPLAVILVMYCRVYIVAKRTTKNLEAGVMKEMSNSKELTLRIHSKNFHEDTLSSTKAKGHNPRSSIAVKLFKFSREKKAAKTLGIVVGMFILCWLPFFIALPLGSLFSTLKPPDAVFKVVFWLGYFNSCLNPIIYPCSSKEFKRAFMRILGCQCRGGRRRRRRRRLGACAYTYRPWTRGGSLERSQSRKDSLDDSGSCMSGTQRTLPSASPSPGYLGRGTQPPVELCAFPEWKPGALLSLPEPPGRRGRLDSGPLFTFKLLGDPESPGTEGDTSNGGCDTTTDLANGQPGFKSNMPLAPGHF
T2 sequence (P23944 whole entry): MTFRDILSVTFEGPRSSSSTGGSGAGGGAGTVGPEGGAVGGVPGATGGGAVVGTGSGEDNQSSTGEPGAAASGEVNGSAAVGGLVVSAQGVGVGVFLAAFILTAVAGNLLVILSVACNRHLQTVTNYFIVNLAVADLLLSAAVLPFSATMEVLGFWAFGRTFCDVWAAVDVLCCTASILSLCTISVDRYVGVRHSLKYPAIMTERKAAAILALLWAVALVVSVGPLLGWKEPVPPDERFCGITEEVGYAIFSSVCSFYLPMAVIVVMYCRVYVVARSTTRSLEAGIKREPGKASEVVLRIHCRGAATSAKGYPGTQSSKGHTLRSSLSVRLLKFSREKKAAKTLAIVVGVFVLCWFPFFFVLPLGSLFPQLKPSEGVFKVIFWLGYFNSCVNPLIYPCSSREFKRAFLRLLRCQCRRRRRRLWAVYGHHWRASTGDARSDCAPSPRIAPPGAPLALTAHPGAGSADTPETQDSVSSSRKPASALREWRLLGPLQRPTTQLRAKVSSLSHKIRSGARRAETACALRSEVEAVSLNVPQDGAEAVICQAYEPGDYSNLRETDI
T2 sequence (P43140 whole entry): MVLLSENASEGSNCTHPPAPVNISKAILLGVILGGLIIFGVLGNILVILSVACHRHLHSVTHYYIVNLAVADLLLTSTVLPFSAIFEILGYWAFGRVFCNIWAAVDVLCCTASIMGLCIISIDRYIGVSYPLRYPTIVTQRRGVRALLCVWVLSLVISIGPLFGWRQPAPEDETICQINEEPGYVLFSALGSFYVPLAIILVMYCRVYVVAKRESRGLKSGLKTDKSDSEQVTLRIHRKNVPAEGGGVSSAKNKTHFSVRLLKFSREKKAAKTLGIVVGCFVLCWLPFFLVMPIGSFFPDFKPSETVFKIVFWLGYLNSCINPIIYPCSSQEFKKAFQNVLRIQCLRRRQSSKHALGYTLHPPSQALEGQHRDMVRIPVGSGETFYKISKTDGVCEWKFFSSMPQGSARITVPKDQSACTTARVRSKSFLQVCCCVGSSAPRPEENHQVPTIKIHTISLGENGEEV

[4] = biological target: T1, Adrenergic receptor alpha-2; assay: Ability to displace [3H]clonidine from alpha-2 adrenergic receptor in rat brain homogenates in vitro; assay type: tissue-based
[5] = biological target: T1, Adrenergic receptor alpha-2; assay: as §1; assay type: functional, tissue-based; remark: listed apart in the source

SMILES	Selectivity ratio [1]	pA2 [2]	pA2 [3]	Ki [4] [nM]	pA2 [5]	Ratio [1]
CC1=C(CC2=NCCN2)CCc2ccccc21.Cl	1.3	7.19	7.08	12	7.19	
C1=C(CC2=NCCN2)CCc2ccccc21.Cl [NAPAMEZOLE HYDROCHLORIDE]		7.76	6.87	23	7.76	7.8
